Assay results taken from ChEMBL document CHEMBL3272335, “Dibenz[b,e]oxepinalkanoic acids as nonsteroidal antiinflammatory agents. 1. 6,11-Dihydro-11-oxodibenz]b,e]oxepin-2-acetic acids” (J Med Chem, 1977).

Legend:
Rattus norvegicus [1] = assay: Antiinflammatory activity in po dosed Wistar rat assessed as inhibition of carrageenan-induced paw edema administered 1 hr prior to carrageenan challenge measured 3 hrs post-carrageenan injection; format: functional
Method in brief: (§1)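 Female Carworth Wistar rats (120-150 g), ten per group, are fasted 12-16 h with water allowed. Compounds are given orally as an aqueous Tween 80 suspension (10 ml/kg); controls get vehicle. After 1 h, 0.1 ml of 1% carrageenan is injected subplantar into the left hind paw. Paw volume is read by mercury displacement before and 3 h after injection. Result is % edema difference versus control.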

Rattus norvegicus [2] = assay: Antiinflammatory activity against Mycobacterium butyricum adjuvant-induced polyarthritis in po dosed Lewis albino rat assessed as decrease in non-injected paw edema administered daily for 21 days […]; format: functional
Method in brief: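 Female Charles River-Lewis albino rats, 150-170 g, groups of ten, housed singly; heat-killed dry Mycobacterium butyricum in white paraffin oil (0.5 mg/0.1 ml) injected into left hind paw. Oral dosing as aqueous suspension with Tween 80 (10 ml/kg), starting the day before adjuvant and daily for 21 days; vehicle controls. Paw volume by mercury displacement from injection day onward; ED50 by Litchfield-Wilcoxon with 95% confidence limits.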

[3] = Therapeutic ratio of ID50 for ulcerogenicity in Wistar rat to ED50 for antiinflammatory activity against Mycobacterium butyricum adjuvant-induced polyarthritis in Lewis albino rat non-injected paw; format: ADME; settings: in vivo, read-out: TI
Method in brief: (§2)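 Ratio of the gastric irritation ID50 (oral dose, Wistar rats, lesions scored as irritation in 50% of animals) to the adjuvant polyarthritis ED50 (Lewis rats, 21-day oral dosing). The ED50 is taken from the adjuvant-injected paw or the noninjected paw, with paw volume measured by mercury displacement.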

Rattus norvegicus [4] = assay: Antiinflammatory activity against Mycobacterium butyricum adjuvant-induced polyarthritis in po dosed Lewis albino rat assessed as decrease in adjuvant treated paw edema administered daily for 21 days […]; format: functional
Method in brief: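 Female Charles River-Lewis albino rats (150-170 g), ten per group, housed individually. Heat-killed Mycobacterium butyricum in paraffin oil (0.5 mg/0.1 ml) is injected into the left hind paw. Oral dosing starts the day before adjuvant and continues daily for 21 days, using a Tween 80 aqueous suspension. Paw volume is measured by mercury displacement from injection day onward. ED50 by Litchfield-Wilcoxon, with 95% confidence limits.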

Mus musculus = assay: Analgesic activity in po dosed CD-1 mouse assessed as inhibition of phenylquinone-induced writhing administered prior to phenylquinone challenge measured 5 mins after phenylquinone injection; format: functional; settings: CD-1, po
Method in brief: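 Male CD-1 Charles River mice (18-24 g), fed ad libitum, are dosed orally with drug as an aqueous suspension with Tween 80 (10 ml/kg); controls get vehicle. Phenylquinone (0.125% in 5% aqueous ethanol) is given ip at 10 ml/kg at the peak-activity time. Writhes are counted for 10 min, starting 5 min post-injection. Ten mice per group, four doses. Result is % inhibition of writhes versus control; ED50 by Litchfield-Wilcoxon.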

[5] = Therapeutic ratio of ID50 for ulcerogenicity in Wistar rat to ED50 for antiinflammatory activity against Mycobacterium butyricum adjuvant-induced polyarthritis in Lewis albino rat adjuvant treated paw; format: ADME; settings: in vivo, read-out: TI; method in brief: as §2
[6] = Ulcerogenicity in po dosed Wistar rat assessed as induction of gastric irritation; format: toxicity, organism-based, Stomach; settings: in vivo, read-out: ID50 (the source's name)
Method in brief: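 Groups of eight male Wistar rats (150-175 g) are fasted 48 h with water allowed, then dosed orally (10 ml/kg); controls get vehicle. Rats are killed at 3, 5 and 7 h post-dose, and stomach and intestines are examined for erosion, ulcer or perforation. ID50 is the dose causing irritation in 50% of animals.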

Rattus norvegicus [7] = assay: Antiinflammatory activity in Wistar rat assessed as inhibition of carrageenan-induced paw edema at 50 mg/kg, po administered 1 hr prior to carrageenan challenge measured 3 hrs post-carrageenan injection; format: functional; method in brief: as §1

SMILES	ED50 (Rattus norvegicus [1])	ED50 (Mus musculus)	other results
O=C(O)Cc1ccc2c(c1)Cc1ccccc1CO2	200 mg/kg	–	–
COc1ccc2c(c1)c(CC(=O)O)c(C)n2C(=O)c1ccc(Cl)cc1 [INDOMETHACIN]	–	0.7 mg/kg	ED50 (Rattus norvegicus [2]): 0.27 mg/kg; selectivity ratio [3]: 6.7; ED50 (Rattus norvegicus [4]): 0.47 mg/kg; selectivity ratio [5]: 3.8; TD50 [6]: 1.8 mg/kg
O=C(O)Cc1ccc2c(c1)C(=O)c1ccccc1CO2 [ISOXEPAC]	–	7.57 mg/kg	ED50 (Rattus norvegicus [2]): 1.06 mg/kg; selectivity ratio [3]: 78; ED50 (Rattus norvegicus [4]): 2.1 mg/kg; selectivity ratio [5]: 39; TD50 [6]: 82.5 mg/kg
COC(=O)Cc1ccc2c(c1)C(=O)c1ccccc1CO2	31 mg/kg	26.6 mg/kg	–
O=C(O)Cc1ccc2c(c1)C(=O)c1ccccc1CS2	–	–	inhibition in vivo at 50 mg/kg (Rattus norvegicus [7]): 42.7%
O=C(O)Cc1ccc2c(c1)C(=O)c1cccc(Cl)c1CO2	< 50 mg/kg	> 50 mg/kg	–
Cc1cccc2c1C(=O)c1cc(CC(=O)O)ccc1OC2	> 50 mg/kg	–	–
CCCCCOC(=O)Cc1ccc2c(c1)C(=O)c1ccccc1CO2	2.9 mg/kg	> 50 mg/kg	–
OCCc1ccc2c(c1)C(O)c1ccccc1CO2 (centres undefined)	> 200 mg/kg	–	–
CCCOC(=O)Cc1ccc2c(c1)C(=O)c1ccccc1CO2	3.55 mg/kg	16.7 mg/kg	–
COC(=O)Cc1ccc2c(c1)C(OC)c1ccccc1CO2 (centres undefined)	> 200 mg/kg	–	–
O=C(O)Cc1ccc2c(c1)C(=O)c1cc(Cl)ccc1CO2	> 50 mg/kg	> 50 mg/kg	–
O=C(Cc1ccc2c(c1)C(=O)c1ccccc1CO2)OCc1ccccc1	> 50 mg/kg	–	–
O=C(O)Cc1ccc2c(c1)C(=O)c1cc(C(F)(F)F)ccc1CO2	> 50 mg/kg	–	–
COc1ccc2c(c1)COc1ccc(CC(=O)O)cc1C2=O	58.6 mg/kg	> 50 mg/kg	–
O=C(O)Cc1cc(Cl)c2c(c1)C(=O)c1ccccc1CO2	> 50 mg/kg	–	–
CCOC(=O)Cc1ccc2c(c1)C(=O)c1ccccc1CO2	6.85 mg/kg	> 50 mg/kg	–
O=C(O)Cc1ccc2c(c1)C(=O)c1ccc(Cl)cc1CO2	26.5 mg/kg	34.3 mg/kg	–
O=C(O)Cc1ccc2c(c1)C(=O)c1cc(F)ccc1CO2	356 mg/kg	–	–
CCCCOC(=O)Cc1ccc2c(c1)C(=O)c1ccccc1CO2	14.7 mg/kg	12.7 mg/kg	–
CC(C)OC(=O)Cc1ccc2c(c1)C(=O)c1ccccc1CO2	6.84 mg/kg	< 50 mg/kg	–
NC(=O)Cc1ccc2c(c1)C(=O)c1ccccc1CO2	> 100 mg/kg	> 100 mg/kg	–
COC(=O)Cc1ccc2c(c1)C(O)c1ccccc1CO2 (centres undefined)	> 200 mg/kg	–	–
